Laboratory results reported in ChEMBL document CHEMBL1149664, “Anthranilamide inhibitors of factor Xa” (2007).

What was measured:
[1] = molecular target: Prothrombin (Homo sapiens) (UniProt P00734); assay: Inhibition of human factor 2a
Procedure, shortened: (§1)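 Values are reported as an apparent association constant (Kassoc) between enzyme and inhibitor, in 10^6 L/mol.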

[2] = molecular target: Coagulation factor X (Homo sapiens) (UniProt P00742); assay: Inhibition of human factor 10a; procedure, shortened: as §1
[3] = tested on: Plasma; assay: Anticoagulant potency in human citreated plasma assessed as concentration required to double activated partial thromboplastin time; type: functional
[4] = tested on: Plasma; assay: Anticoagulant potency in human citreated plasma assessed as concentration required to double prothrombin time; type: functional

Coagulation factor X (Homo sapiens), sequence (P00742 41-179 limits assumed): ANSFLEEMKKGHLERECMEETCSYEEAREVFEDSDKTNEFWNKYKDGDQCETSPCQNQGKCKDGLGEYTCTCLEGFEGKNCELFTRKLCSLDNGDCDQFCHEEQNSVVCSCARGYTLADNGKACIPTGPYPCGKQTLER
Coagulation factor X (Homo sapiens), sequence (P00742 235-488 limits assumed): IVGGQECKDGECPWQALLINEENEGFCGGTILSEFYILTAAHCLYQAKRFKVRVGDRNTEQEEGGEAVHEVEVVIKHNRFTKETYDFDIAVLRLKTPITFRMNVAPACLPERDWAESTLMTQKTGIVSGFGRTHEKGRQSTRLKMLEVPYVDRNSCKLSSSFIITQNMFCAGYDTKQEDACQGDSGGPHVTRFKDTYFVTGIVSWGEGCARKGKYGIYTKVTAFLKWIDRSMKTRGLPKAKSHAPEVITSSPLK

| Compound | Kapp [1] | Kapp [2] | Activity [3] | Activity [4] |
| --- | --- | --- | --- | --- |
| CC(C)(C)OC(=O)N1CCC(Oc2cc(C(C)(C)C)ccc2C(=O)Nc2ccccc2C(=O)Nc2ccc(Cl)cn2)CC1 | 6 10^6L/mol | 69 10^6L/mol | 55 µM | 64 µM |
| NCCCOc1cc(N2CCCCC2)ccc1C(=O)Nc1ccccc1C(=O)Nc1ccc(Cl)cn1 | 17 10^6L/mol | 323 10^6L/mol | 1 µM | 0.93 µM |
| CC(C)(C)c1ccc(C(=O)Nc2ccccc2C(=O)Nc2ccc(Cl)cn2)c(O)c1 | 0.02 10^6L/mol | 23 10^6L/mol | >100 µM | >100 µM |
| CC(C)(C)c1ccc(C(=O)Nc2ccccc2C(=O)Nc2ccc(Cl)cn2)c(OCCCN)c1 | 152 10^6L/mol | 1440 10^6L/mol | 0.85 µM | 0.79 µM |
| COCCN1CCC(Oc2cc(C(C)(C)C)ccc2C(=O)Nc2ccccc2C(=O)Nc2ccc(Cl)cn2)CC1 | 24 10^6L/mol | 3080 10^6L/mol | 2.1 µM | 2.1 µM |
| CC(C)(C)c1ccc(C(=O)Nc2ccccc2C(=O)Nc2ccc(Cl)cn2)c(OC2CCN(CC3CC3)CC2)c1 | 37 10^6L/mol | 1370 10^6L/mol | 2.4 µM | 2.5 µM |
| NCCCOc1cc(N2CCSCC2)ccc1C(=O)Nc1ccccc1C(=O)Nc1ccc(Cl)cn1 | 17 10^6L/mol | 709 10^6L/mol | 0.69 µM | 0.61 µM |
| NCCCOc1cc(N2CCCCCC2)ccc1C(=O)Nc1ccccc1C(=O)Nc1ccc(Cl)cn1 | 25 10^6L/mol | 130 10^6L/mol | 3.1 µM | 2.7 µM |
| CC(C)(C)c1ccc(C(=O)Nc2ccccc2C(=O)Nc2ccc(Cl)cn2)c(OC2CCN(C(=S)NCc3cccnc3)CC2)c1 | 34 10^6L/mol | 733 10^6L/mol | 13.4 µM | 21.8 µM |
| CCCN1CCC(Oc2cc(C(C)(C)C)ccc2C(=O)Nc2ccccc2C(=O)Nc2ccc(Cl)cn2)CC1 | 30 10^6L/mol | 1940 10^6L/mol | 3.1 µM | 3.3 µM |
| CC(C)(C)OC(=O)N1CCCCC1COc1cc(C(C)(C)C)ccc1C(=O)Nc1ccccc1C(=O)Nc1ccc(Cl)cn1 (stereo not drawn) | 3.9 10^6L/mol | 3.1 10^6L/mol | >70 µM | >70 µM |
| CC(C)(C)c1ccc(C(=O)Nc2ccccc2C(=O)Nc2ccc(Cl)cn2)c(OC2CCN(Cc3ccccc3C(=O)O)CC2)c1 | 72 10^6L/mol | 1160 10^6L/mol | 0.57 µM | 1 µM |
| CC(C)(C)OC(=O)NCCCOc1cc(C(C)(C)C)ccc1C(=O)Nc1ccccc1C(=O)Nc1ccc(Cl)cn1 | 0.2 10^6L/mol | 54 10^6L/mol | >70 µM | >70 µM |
| CC(C)(C)c1ccc(C(=O)Nc2ccccc2C(=O)Nc2ccc(Cl)cn2)c(OC2CCN(C(=O)Nc3ccccc3F)CC2)c1 | 27 10^6L/mol | 307 10^6L/mol | 21.5 µM | 30.2 µM |
| CN1CCC(Oc2cc(C(C)(C)C)ccc2C(=O)Nc2ccccc2C(=O)Nc2ccc(Cl)cn2)CC1 | 61 10^6L/mol | 1630 10^6L/mol | 0.93 µM | 1.1 µM |
| CC(C)(C)c1ccc(C(=O)Nc2ccccc2C(=O)Nc2ccc(Cl)cn2)c(OC2CCNCC2)c1 | 114 10^6L/mol | 1110 10^6L/mol | 0.85 µM | 0.88 µM |
| CN1CCCN(c2ccc(C(=O)Nc3ccccc3C(=O)Nc3ccc(Cl)cn3)c(OCCCN)c2)CC1 | 24 10^6L/mol | 8970 10^6L/mol | 0.1 µM |  |
| CC(C)(C)c1ccc(C(=O)Nc2ccccc2C(=O)Nc2ccc(Cl)cn2)c(OC2CCN(Cc3ccsc3)CC2)c1 | 23 10^6L/mol | 450 10^6L/mol | 14.8 µM | 20 µM |
| NCCCOc1cc(N2CCOCC2)ccc1C(=O)Nc1ccccc1C(=O)Nc1ccc(Cl)cn1 | 5.8 10^6L/mol | 516 10^6L/mol | 0.26 µM | 0.34 µM |

More lines, main results first:

| Kapp [1] | Kapp [2] | Compound | Activity [3] | Activity [4] |
| --- | --- | --- | --- | --- |
| 0.14 10^6L/mol | 2.9 10^6L/mol | CC(C)(CNC(=O)OC(C)(C)C)COc1cc(C(C)(C)C)ccc1C(=O)Nc1ccccc1C(=O)Nc1ccc(Cl)cn1 | >70 µM | >70 µM |
|  | 5 10^6L/mol | COc1ccc(NC(=O)c2ccccc2NC(=O)c2ccc(C(C)(C)C)cc2)cc1 |  |  |
| 60 10^6L/mol | 176 10^6L/mol | CN(C)CC(=O)N1CCC(Oc2cc(C(C)(C)C)ccc2C(=O)Nc2ccccc2C(=O)Nc2ccc(Cl)cn2)CC1 |  |  |
| 54 10^6L/mol | 2160 10^6L/mol | CC(C)(C)c1ccc(C(=O)Nc2ccccc2C(=O)Nc2ccc(Cl)cn2)c(OC2CCN(Cc3ncc[nH]3)CC2)c1 | 1.8 µM | 2.6 µM |
| 40 10^6L/mol | 3010 10^6L/mol | NCCCOc1cc(N2CCCC2)ccc1C(=O)Nc1ccccc1C(=O)Nc1ccc(Cl)cn1 | 0.41 µM | 0.41 µM |
|  | 7 10^6L/mol | COc1ccc(NC(=O)c2ccccc2NC(=O)c2ccc(C(C)C)cc2)cc1 |  |  |
| 145 10^6L/mol | 170 10^6L/mol | CN(C)CCCNC(=S)N1CCC(Oc2cc(C(C)(C)C)ccc2C(=O)Nc2ccccc2C(=O)Nc2ccc(Cl)cn2)CC1 | 2.9 µM | 2.9 µM |
|  | 0.5 10^6L/mol | CC(C)(C)c1ccc(C(=O)Nc2ccccc2C(=O)Nc2ccc(Cl)cc2)cc1 |  |  |
| 20 10^6L/mol | 488 10^6L/mol | CC(C)(C)c1ccc(C(=O)Nc2ccccc2C(=O)Nc2ccc(Cl)cn2)c(OC2CCN(Cc3ccccc3)CC2)c1 | 28.1 µM | 44.6 µM |
| 4 10^6L/mol | 714 10^6L/mol | CC(C)(C)c1ccc(C(=O)Nc2ccccc2C(=O)Nc2ccc(Cl)cn2)c(OC2CCN(C(=O)CCC(=O)O)CC2)c1 | 6.1 µM | 5.3 µM |
|  | 0.03 10^6L/mol | COc1ccc(C(=O)Nc2ccccc2C(=O)Nc2ccc(C(C)(C)C)cc2)cc1 |  |  |
| 134 10^6L/mol | 448 10^6L/mol | CC(C)(C)c1ccc(C(=O)Nc2ccccc2C(=O)Nc2ccc(Cl)cn2)c(OC2CCN(C(=O)Cn3cnnn3)CC2)c1 | 8 µM | 10 µM |
|  | 1 10^6L/mol | COc1ccc(NC(=O)c2ccccc2NC(=O)c2ccc(OC)cc2)cc1 |  |  |
| 7.3 10^6L/mol | 874 10^6L/mol | NCCCOc1cc(N2CC[C@@H](N)C2)ccc1C(=O)Nc1ccccc1C(=O)Nc1ccc(Cl)cn1 | 0.4 µM | 0.45 µM |
| 21 10^6L/mol | 513 10^6L/mol | Cn1nccc1C(=O)N1CCC(Oc2cc(C(C)(C)C)ccc2C(=O)Nc2ccccc2C(=O)Nc2ccc(Cl)cn2)CC1 | 5.7 µM | 7.6 µM |
| 25 10^6L/mol | 3440 10^6L/mol | CC(C)N1CCC(Oc2cc(C(C)(C)C)ccc2C(=O)Nc2ccccc2C(=O)Nc2ccc(Cl)cn2)CC1 | 1.2 µM | 1.8 µM |
|  | 42 10^6L/mol | CC(C)(C)c1ccc(C(=O)Nc2ccccc2C(=O)Nc2ccc(Cl)cn2)cc1 |  |  |
| 67 10^6L/mol | 219 10^6L/mol | CC(C)(C)c1ccc(C(=O)Nc2ccccc2C(=O)Nc2ccc(Cl)cn2)c(OCC2CCCCN2)c1 (stereo not drawn) | 1.4 µM | 1.4 µM |
| 2 10^6L/mol | 82 10^6L/mol | CN1CCN(c2ccc(C(=O)Nc3ccccc3C(=O)Nc3ccc(Cl)cn3)c(OCCCN)c2)CC1 |  |  |
| 1100 10^6L/mol | 76 10^6L/mol | CC(C)(CN)COc1cc(C(C)(C)C)ccc1C(=O)Nc1ccccc1C(=O)Nc1ccc(Cl)cn1 | 2 µM | 1.6 µM |
